Screening results: PubChem BioAssay, several laboratories
Rows were chosen to be rich in hits. Some 5.3% of all compounds tested hit in one or more screens of this group.
T cruzi inh = T. cruzi replication inhibition; T. cruzi beta-gal in NIH3T3, luminescence, 90 h; inhibition, % (concentration not given with the values); actives 1.4% (n = 300,000); AID 1885;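 active = mean inhibition across valid replicates above about 55%, limit read from the data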;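 also: signal also drops with host cell toxicity which is not excluded here; 0% = plate median of DMSO wells and 100% = zero luminescence signal; higher percent means less beta-gal luminescence so fewer parasites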
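Assay system: NIH/3T3 fibroblasts plus reporter T. cruzi. Amount: NIH/3T3 cells, 5,000 per well. Buffer or medium: DMEM, 2% fetal bovine serum. Doses: compound pinned at 50 nL/well, DMSO. Schedule: ≥90 h infection period, 3 h prior cell attachment. Signal: luminescent β-galactosidase signal after 60 min lysis. Read-out: parasite load inhibition, %.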
CSC inhib = cancer stem cell inhibition. inhibition, % at 7.5 µM. actives 1.1% (n = 300,000). cancer stem cell-like cells viability, luminescence; in the data active = inhibition above about 75%; tested in HMLE shEcad cells
Calb FLC = C. albicans growth modulation with fluconazole. actives 0.57% (n = 300,000). AID 1979. C. albicans CaCi-2 + fluconazole, Alamar Blue growth, 48 h. growth inhibition, % (test concentration not listed);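 active = growth inhibition above about 58% in most replicates, limit read from the data, passing the limit was not always enough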;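 also: all wells also contain fluconazole at 8 µg/ml as a sub-toxic cotreatment; 0% = median of DMSO wells and 100% = median of geldanamycin control wells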
NLRP3 yeast inh = blocks the NALP3 inflammasome reconstituted in yeast; Yeast reconstituted NLRP3/ASC/caspase-1, beta-gal luminescence, 24 h; inhibition, % at 10 µM; actives 0.39% (n = 330,000); AID 2825;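 active = inhibition of 50% or more; inactive = inhibition below 50%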;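 also: plate controls were induced DMSO wells for no effect and uninduced yeast grown without galactose for full effect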
Mdm2-MdmX inh = human Mdm2/MdmX binding inhibition; O15151+Q00987; SaOS-2 split-luciferase Mdm2/MdmX complementation, luminescence; inhibition, % at 8 µM; actives 3% (n = 330,000); AID 485346;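 active = inhibition of at least 50% at 8 µM in the primary screen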
Target sequence (O15151 whole entry, looked up): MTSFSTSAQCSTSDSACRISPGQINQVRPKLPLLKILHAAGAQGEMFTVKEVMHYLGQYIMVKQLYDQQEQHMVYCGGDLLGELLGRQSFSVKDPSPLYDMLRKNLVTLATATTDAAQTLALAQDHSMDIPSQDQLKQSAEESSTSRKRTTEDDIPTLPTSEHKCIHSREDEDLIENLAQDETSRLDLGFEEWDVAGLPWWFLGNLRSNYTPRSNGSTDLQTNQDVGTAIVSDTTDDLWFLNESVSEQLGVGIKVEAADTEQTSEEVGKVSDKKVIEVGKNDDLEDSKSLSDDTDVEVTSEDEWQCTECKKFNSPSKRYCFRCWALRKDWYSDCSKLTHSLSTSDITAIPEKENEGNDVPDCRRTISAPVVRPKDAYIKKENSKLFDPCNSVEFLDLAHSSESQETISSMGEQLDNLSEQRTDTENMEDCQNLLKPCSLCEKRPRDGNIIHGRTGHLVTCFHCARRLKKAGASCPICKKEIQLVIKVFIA
Target sequence (Q00987 whole entry, looked up): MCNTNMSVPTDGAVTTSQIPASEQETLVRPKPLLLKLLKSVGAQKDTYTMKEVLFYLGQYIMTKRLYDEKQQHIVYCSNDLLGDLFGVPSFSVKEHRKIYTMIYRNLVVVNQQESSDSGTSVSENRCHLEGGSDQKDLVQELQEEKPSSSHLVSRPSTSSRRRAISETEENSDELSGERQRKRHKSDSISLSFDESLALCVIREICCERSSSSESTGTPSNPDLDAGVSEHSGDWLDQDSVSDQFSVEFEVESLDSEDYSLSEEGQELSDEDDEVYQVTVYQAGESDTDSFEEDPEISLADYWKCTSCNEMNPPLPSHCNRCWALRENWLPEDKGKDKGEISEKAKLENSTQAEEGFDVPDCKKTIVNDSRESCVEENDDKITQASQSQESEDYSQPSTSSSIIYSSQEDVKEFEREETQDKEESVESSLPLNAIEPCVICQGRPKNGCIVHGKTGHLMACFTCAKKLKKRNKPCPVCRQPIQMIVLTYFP
Beta cell apopt = blocks beta cell apoptosis; INS-1E cytokine-induced death, ATP luminescence, 48 h; percent of positive-control rescue, neutral wells zero; protection from apoptosis, % (no concentration beside the values); actives 0.8% (n = 300,000); AID 435005;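 active = Every replicate reaches about 75%, or at least half do and their mean reaches it too, limit read from the data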;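 also: 0% = cytokine-treated negative control wells and 100% = positive control rescue; higher means more ATP so stronger rescue from cytokine killing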
An asterisk follows results filed as active.

`O=c1c(Cc2ccc(F)cc2)c(O)ccn1Cc1ccc(F)cc1` gave T cruzi inh 7, CSC inhib -3, Calb FLC 0, NLRP3 yeast inh 17, Mdm2-MdmX inh 1 and Beta cell apopt -4.
C=CCOc1c(Br)cc(CNCCCN2CCOCC2)cc1OC was read as T cruzi inh 58*, CSC inhib -11, Calb FLC 4, NLRP3 yeast inh 11, Mdm2-MdmX inh 17 and Beta cell apopt -6.
`Cc1ccc2sc(N(CCCN(C)C)C(=O)c3ccc(S(=O)(=O)N4CCOCC4)cc3)nc2c1C` gave T cruzi inh 66*, CSC inhib -4, Calb FLC 3, NLRP3 yeast inh 16, Mdm2-MdmX inh 30 and Beta cell apopt 0.
Screening CCC(=O)N1CCN(c2ccnc3cc(Cl)ccc23)CC1 returned T cruzi inh 5, CSC inhib -10, Calb FLC 2, NLRP3 yeast inh 14, Mdm2-MdmX inh 5 and Beta cell apopt -4.
Screening CN(N)c1ccc2c(C(F)(F)F)cc(C(F)(F)F)nc2n1 returned T cruzi inh 4, CSC inhib 5, Calb FLC -4, NLRP3 yeast inh -2, Mdm2-MdmX inh -13 and Beta cell apopt -5.
Screening O=C(NC1CCCC1)C(c1ccccc1F)N(C(=O)c1csnn1)C1CC1 (configuration not stated) returned T cruzi inh -2, CSC inhib -15, Calb FLC 8, NLRP3 yeast inh 6, Mdm2-MdmX inh -17 and Beta cell apopt -6.
`CCc1ccc(N=c2c([N+](=O)[O-])nn(-c3ccc4c(c3)OCCO4)n2O)cc1` gave T cruzi inh 62*, Calb FLC -2, NLRP3 yeast inh 4, Mdm2-MdmX inh 41 and Beta cell apopt 7.
Screening Cc1ccccc1C(=O)NNC(=S)NC(=O)c1ccc(Cl)cc1Cl returned T cruzi inh -28, Calb FLC 91*, NLRP3 yeast inh 37 and Mdm2-MdmX inh 5.
Screening CC(C)C(=O)NC(=S)/C=C1/N(C)c2ccccc2C1(C)C returned T cruzi inh 38, CSC inhib -2, Calb FLC -11, NLRP3 yeast inh 12, Mdm2-MdmX inh 28 and Beta cell apopt 109*.
Cn1c(CNC(=O)c2ccco2)nnc1SCC(=O)c1ccc(Br)cc1 was read as T cruzi inh -9, Calb FLC 0, NLRP3 yeast inh 21, Mdm2-MdmX inh -11 and Beta cell apopt -4.
For Cc1ccc(CSCc2ccc(C(=O)NCCC(C)C)o2)cc1 the results were T cruzi inh 7, CSC inhib 7, Calb FLC 0, NLRP3 yeast inh 15, Mdm2-MdmX inh 21 and Beta cell apopt -3.
For Cc1ccc(C(=O)N(CCCN(C)C)c2nc3ccc(Cl)cc3s2)cc1C the results were T cruzi inh 70*, CSC inhib 7, Calb FLC -11, NLRP3 yeast inh 33, Mdm2-MdmX inh 41 and Beta cell apopt -2.
Screening CCc1ccc(-n2c(C)cc(/C=N/NC(=O)c3ccncc3)c2C)cc1 returned T cruzi inh 27, CSC inhib 0, Calb FLC -11, NLRP3 yeast inh 17, Mdm2-MdmX inh 5 and Beta cell apopt 106*.
For CC1CC(C)CN(CCOCCSc2ccccc2)C1 (configuration not stated) the results were T cruzi inh 60*, CSC inhib 29, Calb FLC 5, NLRP3 yeast inh 15, Mdm2-MdmX inh -10 and Beta cell apopt -1.
CCOC(=O)Cc1csc(NC(=O)Cc2ccc(C)cc2)n1 was read as T cruzi inh -7, CSC inhib -1, Calb FLC -14, NLRP3 yeast inh 0, Mdm2-MdmX inh -1 and Beta cell apopt -2.
`COc1ccc(C)cc1NC(=O)NNC(=O)c1cc2ccccc2cc1O` gave T cruzi inh -14, CSC inhib 6, Calb FLC 93*, NLRP3 yeast inh 18, Mdm2-MdmX inh 37 and Beta cell apopt 0.
For Cc1cccc(-c2ncc(CN3CCN(CC(C)C)C(CCO)C3)cn2)c1 (configuration not stated) the results were T cruzi inh 27, CSC inhib 29, Calb FLC -24, NLRP3 yeast inh 3, Mdm2-MdmX inh 16 and Beta cell apopt 3.
Screening O=C(Nc1ccc2c(c1)OCO2)c1ccc(COc2ccc3c(c2)CCC3)o1 returned T cruzi inh 12, CSC inhib 86*, Calb FLC -1, NLRP3 yeast inh 26, Mdm2-MdmX inh -33 and Beta cell apopt -3.
CC(CCc1ccccc1)N1CCN(Cc2ccccc2)CC1 (configuration not stated) was read as T cruzi inh 58*, CSC inhib -5, Calb FLC -24, NLRP3 yeast inh 5, Mdm2-MdmX inh 3 and Beta cell apopt 2.
Screening C/C(O)=C/c1nc2ccccc2[nH]c1=O returned T cruzi inh -3, CSC inhib -4, Calb FLC 2, NLRP3 yeast inh 11, Mdm2-MdmX inh 23 and Beta cell apopt -2.
For Cc1ccc(NS(=O)(=O)c2ccc(NC(=O)c3ccccc3C(=O)O)cc2)c(C)c1 the results were T cruzi inh 64*, CSC inhib -6, Calb FLC 1, NLRP3 yeast inh -2 and Mdm2-MdmX inh -14.
`COC(=O)c1cc2ccsc2n1Cc1cccc(F)c1` gave T cruzi inh -19, CSC inhib 23, Calb FLC 1, NLRP3 yeast inh -2, Mdm2-MdmX inh -5 and Beta cell apopt -9.
CCNC(=S)N(CCc1c(C)[nH]c2ccc(Cl)cc12)Cc1ccco1 was read as T cruzi inh 72*, CSC inhib -2, Calb FLC 19, NLRP3 yeast inh 21, Mdm2-MdmX inh 41 and Beta cell apopt 3.
Screening CCn1c(-c2ccc(N(C)C)cc2)nc2ccccc21 returned T cruzi inh 58*, CSC inhib 6, Calb FLC -12, NLRP3 yeast inh 7, Mdm2-MdmX inh -63 and Beta cell apopt 113*.
O=C(Nc1ccc2nc3n(c(=O)c2c1)CCCC3)c1ccccc1F was read as T cruzi inh -2, CSC inhib 7, Calb FLC -2, NLRP3 yeast inh 29, Mdm2-MdmX inh 0 and Beta cell apopt 3.
Screening Cc1ccc(NP(=O)(c2ccc(N(C)C)cc2NC(=O)c2cccs2)N2CCOCC2)cc1Cl (configuration not stated) returned T cruzi inh 61*, CSC inhib -6, Calb FLC 6, NLRP3 yeast inh 18, Mdm2-MdmX inh 29 and Beta cell apopt 13.
Oc1ccc(Br)cc1/C=N/NC(=S)NCCc1ccccc1 was read as T cruzi inh -25, CSC inhib 105*, Calb FLC -10, NLRP3 yeast inh 13, Mdm2-MdmX inh 39 and Beta cell apopt 13.
COc1ccc(/C=N/NC(=O)c2cc(C34CC5CC(CC(C5)C3)C4)[nH]n2)cc1OC was read as T cruzi inh 1, CSC inhib 53, Calb FLC 51, NLRP3 yeast inh 8, Mdm2-MdmX inh 14 and Beta cell apopt 5.
